TRPC4 act: opens the mouse TRPC4 cation channel. HEK293 TRPC4beta/mu-opioid, Fluo4 calcium fluorescence; hits give high values. B-score at 10 µM. 310,000 compounds, 0.49% hits. AID 2237;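 active means B-score above 5 SD of library B-scores, and initial fluorescence ratio not above library mean plus 5 SD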;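 further: positive B-score marks a calcium rise read as TRPC4 activation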
Target sequence (Q9QUQ5 whole entry, looked up): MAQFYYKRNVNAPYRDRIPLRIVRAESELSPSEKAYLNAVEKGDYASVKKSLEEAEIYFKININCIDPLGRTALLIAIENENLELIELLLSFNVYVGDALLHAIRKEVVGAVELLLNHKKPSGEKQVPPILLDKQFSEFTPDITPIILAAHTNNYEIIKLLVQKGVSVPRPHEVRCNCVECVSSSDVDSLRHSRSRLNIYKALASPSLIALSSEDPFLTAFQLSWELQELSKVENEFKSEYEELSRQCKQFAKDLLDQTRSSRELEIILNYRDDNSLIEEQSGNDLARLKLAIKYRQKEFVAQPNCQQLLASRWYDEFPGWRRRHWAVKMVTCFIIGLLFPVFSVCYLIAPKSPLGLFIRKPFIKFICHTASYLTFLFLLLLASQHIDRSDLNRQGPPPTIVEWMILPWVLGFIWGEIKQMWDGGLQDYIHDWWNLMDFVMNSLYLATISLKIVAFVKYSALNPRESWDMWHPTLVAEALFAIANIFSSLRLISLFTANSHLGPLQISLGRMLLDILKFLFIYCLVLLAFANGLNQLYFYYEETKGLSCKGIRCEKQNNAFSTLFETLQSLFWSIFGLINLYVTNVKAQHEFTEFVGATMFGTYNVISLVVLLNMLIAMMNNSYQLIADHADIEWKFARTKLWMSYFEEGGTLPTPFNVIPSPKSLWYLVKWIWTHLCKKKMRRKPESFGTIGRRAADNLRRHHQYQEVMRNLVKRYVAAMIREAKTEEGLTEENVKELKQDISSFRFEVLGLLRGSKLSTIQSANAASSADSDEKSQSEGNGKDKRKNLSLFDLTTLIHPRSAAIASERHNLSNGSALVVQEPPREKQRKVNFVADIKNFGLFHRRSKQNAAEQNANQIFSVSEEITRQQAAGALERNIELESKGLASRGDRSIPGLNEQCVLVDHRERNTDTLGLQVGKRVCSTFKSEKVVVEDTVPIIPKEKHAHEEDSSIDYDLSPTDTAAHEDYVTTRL
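system = HEK293 cells stably co-expressing mouse TRPC4beta and mu-opioid receptor | schedule = Fluo4 dye loading 45 min at room temperature, 110 s recording | measure = B-scored integrated calcium fluorescence ratio | signal = Fluo4 calcium-sensitive dye fluorescence, kinetic, 1 Hz baseline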
Yeast superoxide: yeast age-related superoxide inhibition as caloric restriction mimetic | superoxide response (% of plate mean), % at 10 µM | S. cerevisiae aged cells, superoxide DHE fluorescence; hits give low values | AID 2690 | 330,000 compounds, 0.18% hits;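 active means superoxide response under a set limit, about three screen SD below normal, cut at about 65% in these data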;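 further: yeast aged for seven days with compound at 30 °C before DHE staining; 100% = average MFI of all compound-treated wells on the plate with controls excluded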
TRPC4 inh: blocks the mouse TRPC4 cation channel | HEK293 TRPC4beta/mu-opioid, DAMGO-evoked Fluo4 calcium flux; hits give low values | B-score at 10 µM | 300,000 compounds, 0.39% hits | AID 2247;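 active means B-score over 3 SD under the library average, no early fluorescence shift, positive overall ratio signal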
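Signal: kinetic Fluo4 fluorescence imaging of calcium influx. Material: stable TRPC4beta/mu-opioid receptor HEK293 cells. Probe or stimulus: DAMGO in two steps, submaximal then maximal.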
TRPC6 inhibitor: mouse TRPC6 channel inhibition | Q61143 | HEK293-TRPC6, membrane potential dye, ACh-evoked depolarization; hits give low values | B-score at 10 µM | 310,000 compounds, 1.1% hits;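 active means B-score under library mean minus 3 SD, initial fluorescence not abnormally high, positive integrated signal ratio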;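 further: B-score derived from integrated fluorescence ratio over the kinetic read; more negative B-score means stronger inhibition of depolarization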
TRPC6 act: activates the mouse TRPC6 cation channel; B-score at 10 µM; HEK293-TRPC6 membrane potential dye fluorescence; hits give high values; 310,000 compounds, 0.13% hits; Q61143;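 active means B-score of the integrated fluorescence ratio above library mean plus 3 SD, and starting fluorescence ratio within library mean plus 5 SD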;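 further: higher score means more depolarization so channel activation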
TRPC4 PAM: allosterically enhances the mouse TRPC4 cation channel; Q9QUQ5; HEK293 TRPC4beta/mu-opioid, DAMGO EC20, Fluo-4 Ca2+ flux; hits give high values; B-score at 10 µM; 310,000 compounds, 0.42% hits; AID 2227;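 active means B-score of calcium response area above 5 SD of library B-scores, with initial fluorescence ratio within 5 SD of library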;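 further: B-score of integrated fluorescence ratio over time as area under calcium response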
TRPC4 sel inh 2: second selectivity test of TRPC6 inhibitors: effect on mouse TRPC4 | shares compounds with TRPC6 inhibitor | HEK293 TRPC4/MOR, membrane potential dye fluorescence; channel activated by saturating DAMGO dose | inhibition, % at 10 µM | 920 compounds, 42% hits;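 active means compounds whose fluorescence signal differed from control wells by over 3 SD, either direction, in both duplicate plates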
TRPC4 spec: tests whether TRPC6 inhibitors also affect mouse TRPC4. shares compounds with TRPC6 inhibitor. HEK293 TRPC4/mu-opioid, membrane potential fluorescence. activity change, negative = inhibition, % at 10 µM. 920 compounds, 61% hits. AID 2777;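 active means rise or fall in signal beyond 3 SD of buffer-only wells in both replicate plates, either sign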;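 further: integrated kinetic ratio of fluorescence range over baseline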
HEK293 MPD ctr 2-1: parental HEK293 nonspecific activity of TRPC6 inhibitors, second screen; AID 2779; 920 compounds, 31% hits; parental HEK293 membrane potential dye fluorescence; maximal acetylcholine challenge after compound addition; shares compounds with TRPC6 inhibitor; signal change vs control, % at 10 µM;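 active means membrane potential signal moving either way by over 3 SD of the maximum-effect control, in both duplicate plates, meaning non-specific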
HEK293 MPD ctr-1: parental HEK293 nonspecific activity of TRPC6 inhibitors. 920 compounds, 60% hits. shares compounds with TRPC6 inhibitor. parental HEK293 membrane potential dye fluorescence. membrane potential signal change, % at 10 µM;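 active means membrane potential signal shifting up or down by more than 3 SD of buffer-only wells, on both duplicate plates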
HEK293 MPD ctr-2: counter-screen for TRPC6 modulators: effect in parental HEK293 cells; shares compounds with TRPC6 inhibitor; membrane potential dye fluorescence; membrane potential signal change, % at 10 µM; 2,400 compounds, 51% hits; AID 488924;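 active means membrane potential signal moves up or down beyond 5 SD from buffer-only wells, on both duplicate plates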
HEK293 MPD ctr 2-2: second check of TRPC6 modulator effects in parental HEK293 cells | 2,400 compounds, 14% hits | shares compounds with TRPC6 inhibitor | membrane potential dye fluorescence; after compound, maximal acetylcholine stimulation | inhibition, % at 10 µM | AID 488926;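 active means membrane potential signal drops by more than 5 SD from the mean control signal, in both duplicate plates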;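 further: plate controls were acetylcholine ECmax control wells for no effect and buffer only wells for full effect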
TRPC4 ctr mod: mouse TRPC4 off-target activity of TRPC6 modulators | percent change from control (negative = decrease, positive = increase), % at 10 µM | shares compounds with TRPC6 inhibitor | 2,400 compounds, 69% hits | HEK293 TRPC4/mu-opioid, membrane potential fluorescence;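 active means membrane potential signal moved up or down beyond 5 SD of buffer control wells, in both duplicate plates, actives on both sides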;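 further: plate controls were assay buffer wells for no effect and DAMGO maximal-effect wells for full effect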
TRPC4/MOR inh 2: second check of whether TRPC6 modulators also affect mouse TRPC4; HEK293 TRPC4/mu-opioid, membrane potential dye fluorescence; stimulated with maximal-effect DAMGO; inhibition, % at 10 µM; shares compounds with TRPC6 inhibitor; AID 488928; 2,400 compounds, 55% hits;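 active means drop in membrane potential signal beyond 5 SD of the control wells in both duplicate plates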;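 further: TRPC4 counter screen for TRPC6 hits run under conditions tuned for TRPC6 not TRPC4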
TRPC6 block conf: mouse TRPC6 inhibitor confirmation | 3,300 compounds, 43% hits | HEK293-TRPC6, membrane potential dye, ACh-evoked depolarization | shares compounds with TRPC6 inhibitor | inhibition, % at 10 µM;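 active means fluorescence ratio falls more than 5 SD below the full-stimulation control mean, in both duplicate runs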;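 further: integrated fluorescence ratio of peak minus minimum over baseline after agonist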
TRPC6 act confirm: mouse TRPC6 activator confirmation; HEK293-TRPC6 membrane potential dye fluorescence, FDSS; activation, % at 10 µM; shares compounds with TRPC6 inhibitor; 2,800 compounds, 11% hits;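 active means ratio signal rise beyond 5 SD above unstimulated control wells' mean, seen in both duplicate runs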;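 further: plate controls were buffer EC0 wells for no effect and acetylcholine ECmax response for full effect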
The depositor's hits bear a star; i = inactive; x = no result shown. Only some compounds are listed: those with a hit (about 2.3% of all), similar ones and a draw of the others.

SMILES | TRPC4 act | Yeast superoxide | TRPC4 inh | TRPC6 inhibitor | TRPC6 act | TRPC4 PAM | HEK293 MPD ctr-2 | HEK293 MPD ctr 2-2 | TRPC4 ctr mod | TRPC4/MOR inh 2 | TRPC6 block conf | TRPC6 act confirm | others
O=C(Nc1ccc(-n2cnnn2)cc1)C1CCCN1C(=O)NC1CCCCC1 (stereo not given) | i | 113 | i | i | i | i | x | x | x | x | x | x
NCC(O)(c1ccc(Cl)cc1)c1ccc(Cl)cc1 | i | 97 | i | -6.3* | i | i | i | i | i | 40%* | i | i
COc1ccccc1NC(=O)C1CCN(S(=O)(=O)c2ccc3c(c2)NC(=O)CO3)CC1 | i | 102 | i | i | i | i | x | x | x | x | x | x
COc1ccc(S(=O)(=O)N2CCOCC2)cc1C(=O)NCC(c1ccco1)N1CCCC1 (stereo not given) | x | 102 | x | x | x | x | x | x | x | x | x | x
Cc1cccc(CN2CCCC(C(=O)N3CCCCC3)C2)c1 (stereo not given) | i | 99 | i | i | i | i | x | x | x | x | x | x
Cc1nc(N2CCN(C(=O)c3cccs3)CC2)c2c3c(sc2n1)CCCC3 | i | 91 | i | i | i | i | x | x | x | x | x | x
COc1cc(/C=C2\SC(=S)N(NS(=O)(=O)c3ccc(C)cc3)C2=O)ccc1O | i | 109 | i | i | 23* | i | 614%* | i | 90%* | 29%* | i | 110%*
Cn1cc(CN2CCC(n3nccc3NC(=O)c3ccccc3Cl)CC2)c2ccccc21 | i | 129 | i | -5.6* | i | i | i | i | i | 70%* | i | i
Cc1ccc(C)c(NC(=S)NCCN(C2CCCCC2)C2CCCC2)c1 | i | 105 | i | -5.2* | i | i | 172%* | i | 32%* | 48%* | i | x
COc1cccc(Nc2nc(NCCO)c3ccccc3n2)c1 | i | 99 | i | -11* | i | i | x | x | x | x | 90%* | i | TRPC4 sel inh 2=40%*;TRPC4 spec=-22%*;HEK293 MPD ctr 2-1=27%*;HEK293 MPD ctr-1=-237%*
Clc1ccc(Cl)c(OCCCCN2CCNCC2)c1 | i | 101 | i | -8.7* | i | 24* | x | x | x | x | i | i | TRPC4 sel inh 2=57%*;TRPC4 spec=-0.3%*;HEK293 MPD ctr 2-1=i;HEK293 MPD ctr-1=3.5%*
Cc1nn(Cc2ccccc2)c(C)c1NC(=O)CSc1nc2c(c(C(F)(F)F)n1)CCc1ccccc1-2 | i | 110 | i | i | i | i | x | x | x | x | x | x
CNS(=O)(=O)c1cccc(C(=O)OCc2cc(=O)oc3c(C)c(O)ccc23)c1 | i | 90 | i | -6.3* | i | i | i | i | i | 54%* | i | i
Cc1ccc(OCCCCCCN2CCNCC2)c(Br)c1 | i | i | i | -9* | i | i | x | x | x | x | 70%* | i | TRPC4 sel inh 2=52%*;TRPC4 spec=1.3%*;HEK293 MPD ctr 2-1=i;HEK293 MPD ctr-1=6.4%*
COC(=O)c1ccc(CN2CCN(CCC(C)C)C(CCO)C2)cc1 (stereo not given) | i | 96 | i | -5.2* | i | i | 99%* | i | 10%* | i | i | x
COCCN1C(=O)N[C@@H](c2cccc(C(F)(F)F)c2)[C@@H](C(=O)OC)[C@H]1C | i | 105 | i | i | i | i | x | x | x | x | x | x
O=C(NCCc1cccnc1)c1cc(COc2ccc(F)cc2F)on1 | i | 91 | i | i | i | i | x | x | x | x | x | x
C=CCn1c(=O)c2c3c(sc2n2c(Nc4ccccc4)nnc12)CCCC3 | i | 100 | i | i | i | i | x | x | x | x | x | x
Cc1csc(NC(=O)c2ccc(C)c(S(=O)(=O)N3CCOCC3)c2)n1 | i | 102 | i | i | i | i | x | x | x | x | x | x
COc1ccc(-c2cn3cc(C)ccc3n2)cc1F | i | 75 | i | i | i | i | x | x | x | x | x | x
COc1ccc(-c2nn3c(C4CCCCC4)nnc3s2)cc1OC | i | 118 | i | i | i | i | x | x | x | x | x | x
CCC(Sc1nc2ncnc(N)c2[nH]1)C(=O)O (stereo not given) | i | 104 | i | i | i | i | x | x | x | x | x | x
CCNC(=S)N1CCN(S(=O)(=O)c2ccc(C)c(C)c2)CC1 | i | 107 | i | -5.4* | i | i | i | i | i | i | i | x
CCC1(C)Cc2c(sc3[nH]c(=S)[nH]c(=S)c23)CO1 (stereo not given) | i | 96 | i | -8.9* | i | i | x | x | x | x | i | i | TRPC4 sel inh 2=i;TRPC4 spec=i;HEK293 MPD ctr 2-1=i;HEK293 MPD ctr-1=i
CC(C)(C)c1ccc(OCCCCCCN2CCNCC2)cc1 | i | 106 | i | -7.7* | i | i | x | x | x | x | 61%* | i | TRPC4 sel inh 2=52%*;TRPC4 spec=-0.1%*;HEK293 MPD ctr 2-1=i;HEK293 MPD ctr-1=2.7%*
Cc1c(CN(C)C)c2c(n1C)C(=O)c1ccc(Br)cc1-2 | i | 101 | i | -11* | i | i | -178%* | 67%* | -32%* | 59%* | 66%* | i
COC(=O)Cc1sc(-c2ccccn2)nc1-c1ccccc1 | i | 95 | i | -5.7* | i | i | i | i | 12%* | i | i | i
c1ccc(-c2nc3nc4ccccc4nc3n2Cc2ccco2)cc1 | i | 98 | i | i | i | i | x | x | x | x | x | x

Source: PubChem
